Sampled rows, rich in hits. Any-hit rate of the full collection: about 2.3%.
TRPC6 inh: blocks the mouse TRPC6 cation channel. Q61143. HEK293-TRPC6, membrane potential dye, ACh-evoked depolarization; active compounds read low. B-score at 10 µM. actives 1.1% (n = 310,000). AID 2553;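 active = B-score under library mean minus 3 SD, initial fluorescence not abnormally high, positive integrated signal ratio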;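 note: B-score derived from integrated fluorescence ratio over the kinetic read; more negative B-score means stronger inhibition of depolarization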
TRPC6 activator: activators of mouse TRPC6 channel; actives 0.13% (n = 310,000); HEK293-TRPC6 membrane potential dye fluorescence; active compounds read high; B-score at 10 µM;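 active = B-score of the integrated fluorescence ratio above library mean plus 3 SD, and starting fluorescence ratio within library mean plus 5 SD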;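 note: higher score means more depolarization so channel activation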
TRPC4 PAM: TRPC4 (mouse) allosteric potentiation; B-score at 10 µM; actives 0.42% (n = 310,000); Q9QUQ5; HEK293 TRPC4beta/mu-opioid, DAMGO EC20, Fluo-4 Ca2+ flux; active compounds read high;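 active = B-score of calcium response area above 5 SD of library B-scores, with initial fluorescence ratio within 5 SD of library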;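 note: B-score of integrated fluorescence ratio over time as area under calcium response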
TRPC4 act: activators of mouse TRPC4 channel; HEK293 TRPC4beta/mu-opioid, Fluo4 calcium fluorescence; active compounds read high; actives 0.49% (n = 310,000); B-score at 10 µM; Q9QUQ5;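 active = B-score above 5 SD of library B-scores, and initial fluorescence ratio not above library mean plus 5 SD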;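 note: positive B-score marks a calcium rise read as TRPC4 activation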
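Material: TRPC4beta and mu-opioid receptor HEK293 stable cells | Incubation: 45 min room-temperature Fluo4 loading, 110 s read | Detection: Kinetic Fluo4 calcium fluorescence | Measure: Integrated baseline-normalised fluorescence ratio, converted to per-well B score | Benchmarks: Low control buffer alone, high control maximal DAMGO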
TRPC4 block: inhibitors of mouse TRPC4 channel. HEK293 TRPC4beta/mu-opioid, DAMGO-evoked Fluo4 calcium flux; active compounds read low. actives 0.39% (n = 300,000). B-score at 10 µM. Q9QUQ5. AID 2247;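 active = B-score over 3 SD under the library average, no early fluorescence shift, positive overall ratio signal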
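Material: HEK293 cells with stable TRPC4beta plus mu-opioid receptor expression; probe or stimulus: DAMGO in two steps, submaximal then maximal; technique: Fluo4 calcium fluorescence by kinetic imaging, 5 s 1 Hz baseline; measure: integrated fluorescence ratio relative to baseline, converted to per-well B score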
* = called active by the depositor; i = inactive.

SMILES	TRPC6 inh	TRPC6 activator	TRPC4 PAM	TRPC4 act	TRPC4 block
Cc1ccc(CN2CCN(/N=C/c3sccc3C)CC2)c(C)c1	i	i	i	i	i
CCOC(=O)CC(NC(=O)c1cc2cc(Cl)cc(Cl)c2oc1=O)c1cccc([N+](=O)[O-])c1 (stereo not given)	i	i	21*	i	i
O=C(NCCNC(=O)c1cccc(O)c1)c1cccc(O)c1	i	i	i	i	i
COc1cc2c(cc1OC)C(c1ccc(-c3ccc(Cl)cc3Cl)o1)=NCC2	i	i	i	i	i
Cc1ccc(-c2csc3ncnc(NCCN4CCOCC4)c23)cc1	i	i	i	i	-6*
CN(CCc1ccccn1)C(=O)Nc1ccc(F)cc1	i	i	i	63*	i
COc1ccc(-c2cc3nc(C)cc(-c4ccc(OC)cc4)n3n2)cc1	i	i	i	i	i
Cc1ccc(NC(=O)CS(=O)CC(=O)Nc2cnc3ccccc3c2)cc1Cl (stereo not given)	i	i	i	i	i
O=C1CC2(CCN(S(=O)(=O)c3ccccc3F)CC2)Oc2ccccc21	i	i	30*	i	i
CN(CCc1ccccn1)S(=O)(=O)c1ccccc1F	i	i	i	79*	i
CN(C)C(CNC(=O)c1coc2ccccc2c1=O)c1ccccc1 (stereo not given)	i	i	12*	i	i
Cc1sc2ccc3sccc3c2[n+]1C	-5.4*	i	i	i	i
Cc1cccc(OCC(=O)Nc2ccccc2N2CCN(C)CC2)c1	i	i	i	i	i
Cc1cccc(NC2CCCCC2NS(=O)(=O)c2ccccc2)c1 (stereo not given)	i	i	13*	i	i
CC(=O)OC1C([N+]2(C)CCCCC2)C[C@H]2C3CC[C@H]4C[C@H](OC(C)=O)C([N+]5(C)CCCCC5)CC4(C)[C@H]3CCC12C (stereo not given in full)	i	i	i	i	i
CCOc1ccc(OCCC(=O)N2CCN(S(=O)(=O)c3cccc(F)c3)CC2)cc1	i	i	i	i	i
Cc1nc(C)c(C(=O)O)c(-c2cccs2)c1C(=O)O	i	i	i	i	i
Clc1ccccc1C1CC(c2ccccc2)=Nc2ccccc2N1 (stereo not given)	i	i	10*	i	i
O=S(=O)(Cc1ccccc1)N1CCC(c2nc(-c3cccs3)no2)CC1	i	i	17*	i	i
CN(C)S(=O)(=O)c1ccc(C(=O)NCCSc2ccccc2)cc1	i	i	i	i	i
CN(C)S(=O)(=O)N1CCC(CCCC2CCN(S(=O)(=O)N(C)C)CC2)CC1	i	i	23*	i	i
NNc1ccc2c(C(F)(F)F)cc(C(F)(F)F)nc2n1	i	i	i	i	i
CCn1c(SCC(=O)NCC(=O)Nc2ccc(F)cc2)nnc1-c1ccncc1	i	i	i	i	i
CCN(CC)CCn1c(NC(=O)c2ccc(Cl)cc2)nc2ccccc21	i	i	i	i	i
CCCCC(C(=O)NC(=O)NCc1ccccc1)N1C(=O)c2ccccc2C1=O (stereo not given)	i	i	i	i	-6*
SMILES	TRPC6 inh	TRPC6 activator	TRPC4 PAM	TRPC4 act	TRPC4 block
CC(C)(C)c1ccc(C(=O)NC(=S)NNC(=O)COc2ccccc2)cc1	i	i	i	72*	-6*
COc1ccc(C(=O)OCCc2sc[n+](CC(=O)c3ccccc3)c2C)cc1	-5.3*	i	i	i	i
COc1ccc(C(=O)NC(=S)NNC(=O)c2c(-c3ccccc3)noc2C)cc1OC	i	i	i	85*	i
CNc1nc(N2CCc3ccccc32)ncc1F	i	i	47*	i	i
Cc1noc(C)c1COC(=O)[C@@H](NC(=O)c1ccccc1Cl)C(C)C	i	i	48*	i	i
CCNC(=O)c1cc(Cl)ccc1OC	i	i	i	i	i
CCN(CC)S(=O)(=O)c1ccc(Cl)c(C(=O)Nc2nnc(C)s2)c1	i	i	i	i	i
c1ccc(Cn2c(CN3CCCC3)nc3ccccc32)cc1	i	i	i	i	-7*
CC1(C)COCN1S(=O)(=O)c1ccc(C(=O)Nc2nnc(-c3ccc(Cl)s3)o2)cc1	i	i	i	111*	-5*
CC(=O)n1cc([C@@H]2C=C(C(=O)NCc3ccccc3)O[C@H](OCc3ccc(CO)cc3)C2)c2ccccc21	i	i	15*	i	i
Cc1ccc(S(=O)(=O)n2c3ccc(F)cc3c3nc(C)sc32)cc1	i	i	i	i	i
CC(C)c1ccc(OC(=O)c2ccc3c(=O)n4c(nc3c2)CCC4)cc1	i	i	i	i	i
CCCCn1c(N)c(N(CC(C)C)C(=O)c2ccc(-c3ccc(C(C)=O)cc3)o2)c(=O)[nH]c1=O	i	i	i	i	i
Oc1ccccc1/C=N/NC(=S)NC1CC2CC1C1C=CCC21 (stereo not given)	i	i	i	i	-8*
O=C(Cc1nc2ccccc2[nH]1)c1ccc(Cl)cc1	i	i	i	i	i
Cc1ccc(NC(=O)CN(C)C(=O)CNC(=O)c2sc3ccccc3c2Cl)cc1	i	i	149*	i	i
CN(CCc1ccccn1)C(=O)CC1C(=O)NCCN1Cc1cccc(F)c1 (stereo not given)	i	i	i	186*	i
COc1ccccc1C(=O)NNC(=S)NC(=O)c1ccco1	i	i	i	77*	i
CC1CCN(CCCNC(=O)c2cn(C)c3ccc(S(=O)(=O)N4CCCC4)cc3c2=O)CC1	i	i	i	i	i
NC(=O)CSc1nnc(-c2cc3ccccc3o2)n1Cc1ccccc1	i	i	i	i	i
COc1ccc(C)c2sc(N(CCCN(C)C)C(=O)c3ccc(S(=O)(=O)N4CCc5ccccc5C4)cc3)nc12	i	i	i	i	i
NC(=O)c1nsc(C(=O)N(Cc2ccc(F)cc2)C(C(=O)NCC2CCCO2)c2ccc(O)cc2)c1N (stereo not given)	i	i	i	i	-10*

Assay outcomes (PubChem)
